Test results from ChEMBL document CHEMBL1145272, “P2 pyridine N-oxide thrombin inhibitors: a novel peptidomimetic scaffold” (Bioorg Med Chem Lett, 2005).

Legend:
Prothrombin = Prothrombin (Homo sapiens, UniProt P00734); test: Binding affinity against thrombin in human plasma; format: cell-free
[1] = Maximal plasma concentration in dogs after 0.7 mg/kg oral dose; format: ADME, organism-based, Canis lupus familiaris; design: dose 0.7 mg/kg, route oral; details: dog
Outline: (§1)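 Dogs were given the compound orally at 0.65, 0.7 or 0.95 mpk, with the dose differing by compound. Plasma was sampled to obtain the maximum concentration (Cmax, μM) and the plasma half-life (t1/2, h).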

[2] = Half-life in dog plasma; format: ADME, organism-based, Canis lupus familiaris; outline: as §1
[3] = Maximal plasma concentration in dogs after 0.65 mg/kg oral dose; format: ADME, organism-based, Canis lupus familiaris; design: dose 0.65 mg/kg, route oral; details: dog; outline: as §1
[4] = Maximal plasma concentration in dogs after 0.95 mg/kg oral dose; format: ADME, organism-based, Canis lupus familiaris; design: dose 0.95 mg/kg, route oral; details: dog; outline: as §1
[5] = Maximal plasma concentration in dogs after 0.85 mg/kg oral dose; format: ADME, organism-based, Canis lupus familiaris; design: dose 0.85 mg/kg, route oral; details: dog

| Structure (SMILES) | Ki (Prothrombin) | further results |
| --- | --- | --- |
| N#Cc1ccc(N)[n+]([O-])c1CC(=O)NCc1cc(Cl)ccc1-n1cnnn1 | 18 nM | – |
| O=C(Cc1cccc(NCC(F)(F)c2ccccn2)[n+]1[O-])NCc1cc(Cl)ccc1-n1cncn1 | 1.5 nM | – |
| Nc1ccc(Cl)c(CC(=O)NCc2cc(Cl)ccc2-n2cnnn2)[n+]1[O-] | 140 nM | – |
| NCc1ccc(Cl)cc1CNC(=O)Cc1c(Cl)ccc(N)[n+]1[O-] | 26 nM | – |
| N#Cc1ccc(NCC(F)(F)c2ccccn2)[n+]([O-])c1CC(=O)NCc1ncccc1F | 1.5 nM | – |
| C[C@@H](NC(=O)Cc1c(Cl)ccc(NCC(F)(F)c2ccccn2)[n+]1[O-])c1cc(Cl)ccc1CN | 260 nM | – |
| O=C(Cc1c(Cl)ccc(NCC(F)(F)c2ccccn2)[n+]1[O-])NCc1ncccc1F | 6 nM | – |
| C[C@H](N)c1ccc(Cl)cc1CNC(=O)Cc1c(Cl)ccc(NCC(F)(F)c2ccccn2)[n+]1[O-] | 20 nM | – |
| N#Cc1ccc(NCC(F)(F)c2ccccn2)[n+]([O-])c1CC(O)NCc1cccc(Cl)c1 (centres undefined) | 0.08 nM | – |
| O=C(Cc1c(Cl)ccc(NCC(F)(F)c2ccccn2)[n+]1[O-])NCc1ncccc1-n1cncn1 | 2.5 nM | – |
| [O-][n+]1c(NCC(F)(F)c2ccccn2)ccc(Cl)c1CC(O)NCc1cccc(Cl)c1 (centres undefined) | 0.42 nM | – |
| N#Cc1ccc(NCC(F)(F)c2ccccn2)[n+]([O-])c1CC(=O)NCc1cc(Cl)ccc1CN | 0.001 nM | – |
| C[C@@H](N)c1ccc(Cl)cc1CNC(=O)Cc1c(Cl)ccc(NCC(F)(F)c2ccccn2)[n+]1[O-] | 0.45 nM | Cmax [1]: 100 nM; half-life [2]: 2 h |
| NCc1ccc(Cl)cc1CNC(=O)Cc1c(Cl)ccc(NCC(F)(F)c2ccccn2)[n+]1[O-] | < 0.01 nM | – |
| N#Cc1ccc(N)[n+]([O-])c1CC(=O)NCc1cc(Cl)ccc1CN | 10 nM | – |
| NCc1ccccc1CNC(=O)Cc1c(Cl)ccc(NCC(F)(F)c2ccccn2)[n+]1[O-] | 0.4 nM | Cmax [3]: 820 nM; half-life [2]: 1.5 h |
| N#Cc1ccc(NCC(F)(F)c2ccccn2)[n+]([O-])c1CC(=O)NCc1cc(Cl)ccc1-n1cnnn1 | 0.002 nM | – |
| N#Cc1ccc(NCC(F)(F)c2ccccn2)[n+]([O-])c1CC(=O)NCc1ccccc1 | 150 nM | – |
| O=C(Cc1c(Cl)ccc(NCC(F)(F)c2ccccn2)[n+]1[O-])NCc1cc(Cl)ccc1-n1cncn1 | 0.05 nM | – |
| NCc1ccc(Cl)cc1CNC(=O)Cc1cccc(NCC(F)(F)c2ccccn2)[n+]1[O-] | 0.04 nM | – |
| O=C(Cc1c(Cl)ccc(NCC(F)(F)c2ccccn2)[n+]1[O-])NCc1ccccc1-n1cncn1 | 2.6 nM | – |
| O=C(Cc1cccc(NCC(F)(F)c2ccccn2)[n+]1[O-])NCc1cc(Cl)ccc1-n1cnnn1 | 0.14 nM | – |
| N#Cc1ccc(NCC(F)(F)c2ccccn2)[n+]([O-])c1CC(=O)NCc1ncccc1-n1cncn1 | 0.23 nM | – |
| C[C@H](NC(=O)Cc1c(Cl)ccc(NCC(F)(F)c2ccccn2)[n+]1[O-])c1cc(Cl)ccc1CN | 3.2 nM | Cmax [4]: 2600 nM; half-life [2]: 4.5 h |
| N#Cc1ccc(NCC(F)(F)c2ccccn2)[n+]([O-])c1CC(O)NCc1ccccc1CN (centres undefined) | < 0.01 nM | – |
| NCc1ccc(Cl)cc1C(CO)NC(=O)Cc1c(Cl)ccc(NCC(F)(F)c2ccccn2)[n+]1[O-] (centres undefined) | 0.48 nM | Cmax [5]: 340 nM; half-life [2]: 1.5 h |
